Measurements as given in ChEMBL document CHEMBL4017537, “Discovery of a Potent and Specific M. tuberculosis Leucyl-tRNA Synthetase Inhibitor: (S)-3-(Aminomethyl)-4-chloro-7-(2-hydroxyethoxy)benzo[c][1,2]oxaborol-1(3H)-ol (GSK656)” (J Med Chem, 2017).

Assays:
[1] = molecular target: Leucine--tRNA ligase, cytoplasmic (Homo sapiens, UniProt Q9P2J5); assay: Inhibition of human N-terminal 6His-tagged cytoplasmic LeuRS expressed in Escherichia coli BL21(DE3) assessed as […] after 20 mins by liquid scintillation counting analysis
[2] = Volume of distribution at steady state in C57BL/6 mouse at 5.5 mg/kg, iv administered as single dose measured up to 24 hrs by LC-MS/MS analysis; assay type: ADME, organism-based; details: in vivo, read-out: Vdss
Summary of the method: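 C57BL/6 female mice (18−20 g) got one intravenous dose in saline. Whole blood (15 μL) was taken by lateral tail-vein puncture from each of 3 mice at 5, 15 and 30 min and at 1, 2, 4, 8 and 24 h postdose, and drug concentrations were measured in peripheral blood.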

[3] = Cmax in C57BL/6 mouse at 30 mg/kg administered as single dose via oral gavage measured up to 24 hrs by LC-MS/MS analysis; assay type: ADME, organism-based; set-up: dose 30 mg/kg, route oral; details: in vivo
[4] = Oral bioavailability in C57BL/6 mouse at 30 mg/kg administered as single dose via gavage measured up to 24 hrs by LC-MS/MS analysis; assay type: ADME, organism-based; details: in vivo

Sequence of Leucine--tRNA ligase, cytoplasmic (Q9P2J5 whole entry): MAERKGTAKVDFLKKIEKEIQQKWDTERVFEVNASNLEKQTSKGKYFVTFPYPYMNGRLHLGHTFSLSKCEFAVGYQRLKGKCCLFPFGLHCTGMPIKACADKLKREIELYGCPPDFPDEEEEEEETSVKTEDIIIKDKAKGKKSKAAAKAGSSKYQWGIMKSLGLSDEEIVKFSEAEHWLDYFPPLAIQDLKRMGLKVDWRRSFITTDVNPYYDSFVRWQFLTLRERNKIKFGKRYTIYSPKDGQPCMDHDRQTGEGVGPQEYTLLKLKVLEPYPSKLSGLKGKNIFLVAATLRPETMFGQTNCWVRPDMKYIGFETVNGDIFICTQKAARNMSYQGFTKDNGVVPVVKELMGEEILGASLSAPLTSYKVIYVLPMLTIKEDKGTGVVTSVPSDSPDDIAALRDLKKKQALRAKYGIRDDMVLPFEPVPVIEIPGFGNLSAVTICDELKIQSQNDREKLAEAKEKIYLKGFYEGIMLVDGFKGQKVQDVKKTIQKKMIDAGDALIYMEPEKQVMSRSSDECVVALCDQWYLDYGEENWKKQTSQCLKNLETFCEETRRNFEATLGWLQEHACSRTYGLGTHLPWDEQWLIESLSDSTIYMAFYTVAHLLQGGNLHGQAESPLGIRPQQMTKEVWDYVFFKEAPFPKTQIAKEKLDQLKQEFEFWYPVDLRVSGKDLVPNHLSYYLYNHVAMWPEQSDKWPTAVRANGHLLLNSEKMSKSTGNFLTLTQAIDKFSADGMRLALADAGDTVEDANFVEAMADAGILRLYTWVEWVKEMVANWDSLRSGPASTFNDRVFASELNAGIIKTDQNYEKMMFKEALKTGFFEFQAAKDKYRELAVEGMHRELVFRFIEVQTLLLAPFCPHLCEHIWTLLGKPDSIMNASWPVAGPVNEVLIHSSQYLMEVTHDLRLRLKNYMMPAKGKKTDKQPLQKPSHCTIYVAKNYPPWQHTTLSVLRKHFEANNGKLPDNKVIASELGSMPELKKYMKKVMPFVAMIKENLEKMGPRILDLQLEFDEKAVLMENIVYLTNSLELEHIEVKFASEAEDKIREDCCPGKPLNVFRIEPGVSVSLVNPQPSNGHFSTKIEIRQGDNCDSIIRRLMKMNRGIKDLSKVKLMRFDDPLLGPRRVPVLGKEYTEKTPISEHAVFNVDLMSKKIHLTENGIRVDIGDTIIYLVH

For `Cl.NC[C@H]1OB(O)c2c(OCCO)ccc(Cl)c21`, the IC50 [1] was 132 µM, the Vd [2] was 2.3 L/kg and the Cmax [3] was 17800 ng/mL. For the same molecule, the bioavailability [4] was 100%.
